Data published in ChEMBL document CHEMBL4715754, “Slowing down fat digestion and absorption by an oxadiazolone inhibitor targeting selectively gastric lipolysis” (2016).
Active and inactive are the calls of the source. No cut-off for these calls is given here.

Tests used:
[1] = molecular target: T1, Pancreatic triacylglycerol lipase (Sus scrofa) (UniProt P00591); assay: Inhibition of porcine pancreatic lipase at 400:1 molar excess compound concentration preincubated for 30 mins at 25 degreeC relative to control
T1 sequence (whole entry): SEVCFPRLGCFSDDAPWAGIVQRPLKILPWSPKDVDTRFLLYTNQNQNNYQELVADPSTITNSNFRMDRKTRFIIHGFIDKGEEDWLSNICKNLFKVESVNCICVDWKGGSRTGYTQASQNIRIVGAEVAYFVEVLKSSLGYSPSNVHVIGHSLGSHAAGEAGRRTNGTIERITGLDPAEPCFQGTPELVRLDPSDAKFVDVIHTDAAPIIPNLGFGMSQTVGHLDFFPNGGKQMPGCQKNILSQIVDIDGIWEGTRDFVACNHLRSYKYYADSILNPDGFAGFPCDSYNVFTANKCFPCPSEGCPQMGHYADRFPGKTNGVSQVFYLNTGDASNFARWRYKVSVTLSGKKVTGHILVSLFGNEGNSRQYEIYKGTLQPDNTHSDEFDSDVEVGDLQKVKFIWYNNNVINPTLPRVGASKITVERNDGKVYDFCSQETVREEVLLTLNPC
In short: (§1)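 Pancreatic lipase from human pancreatic juice (54 µg/mL HPL stock) or porcine pancreatic extract (32 µg/mL PPL stock) was held in 10 mM MES pH 7.0, 150 mM NaCl. It was pre-incubated with inhibitor from DMSO stock for 30 min at 25 °C with 4 mM NaTDC at varied molar excess. Residual activity was read by pH-stat on tributyrin at 37 °C, pH 8.0, with 2 mM CaCl₂ and 4 mM NaTDC. x_I50 was taken from residual activity; DMSO-only controls were run.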

[2] = molecular target: T2, Pancreatic lipase-related protein 2 (Cavia porcellus) (UniProt P81139); assay: Inhibition of recombinant guinea pig PL-RP2 expressed in Aspergillus oryzae at 4:1 molar excess compound concentration preincubated for 30 mins at 25 degreeC relative to control
T2 sequence (whole entry): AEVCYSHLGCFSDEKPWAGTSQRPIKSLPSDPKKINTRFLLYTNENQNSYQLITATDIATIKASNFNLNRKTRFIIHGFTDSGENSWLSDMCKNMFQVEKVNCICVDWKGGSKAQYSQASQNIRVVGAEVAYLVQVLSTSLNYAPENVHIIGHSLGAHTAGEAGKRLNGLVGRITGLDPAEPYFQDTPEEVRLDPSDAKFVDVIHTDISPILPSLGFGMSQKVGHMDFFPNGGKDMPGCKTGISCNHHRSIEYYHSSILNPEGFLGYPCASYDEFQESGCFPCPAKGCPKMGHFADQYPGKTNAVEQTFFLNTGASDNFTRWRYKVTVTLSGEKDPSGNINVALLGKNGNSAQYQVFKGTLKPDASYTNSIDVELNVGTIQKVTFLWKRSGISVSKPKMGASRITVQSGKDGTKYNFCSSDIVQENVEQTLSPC

[3] = molecular target: T3, Gastric triacylglycerol lipase (Canis lupus familiaris) (UniProt P80035); assay: Inhibition of recombinant dog gastric lipase at 20:1 molar excess compound concentration preincubated for 30 mins at 25 degreeC relative to control
T3 sequence (whole entry): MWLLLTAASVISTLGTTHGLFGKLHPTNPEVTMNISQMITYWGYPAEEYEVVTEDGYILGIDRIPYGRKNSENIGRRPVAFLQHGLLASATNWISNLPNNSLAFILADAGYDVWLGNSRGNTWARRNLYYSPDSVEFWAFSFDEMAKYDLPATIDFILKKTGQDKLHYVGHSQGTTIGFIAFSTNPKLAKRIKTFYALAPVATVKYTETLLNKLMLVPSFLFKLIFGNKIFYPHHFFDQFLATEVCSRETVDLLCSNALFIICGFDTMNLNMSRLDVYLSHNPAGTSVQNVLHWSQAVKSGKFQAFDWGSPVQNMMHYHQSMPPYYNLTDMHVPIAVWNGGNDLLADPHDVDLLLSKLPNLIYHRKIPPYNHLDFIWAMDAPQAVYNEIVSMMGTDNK

[4] = molecular target: T1, Pancreatic triacylglycerol lipase (Sus scrofa); assay: Inhibition of porcine pancreatic lipase preincubated for 30 mins at 25 degreeC; in short: as §1
[5] = molecular target: T2, Pancreatic lipase-related protein 2 (Cavia porcellus); assay: Inhibition of recombinant guinea pig PL-RP2 expressed in Aspergillus oryzae preincubated for 30 mins at 25 degreeC
[6] = molecular target: T3, Gastric triacylglycerol lipase (Canis lupus familiaris); assay: Inhibition of recombinant dog gastric lipase at 4:1 molar excess compound concentration preincubated for 30 mins at 25 degreeC relative to control
[7] = molecular target: T4, Pancreatic triacylglycerol lipase (Homo sapiens) (UniProt P16233); assay: Inhibition of human pancreatic lipase preincubated for 30 mins at 25 degreeC; in short: as §1
T4 sequence (whole entry): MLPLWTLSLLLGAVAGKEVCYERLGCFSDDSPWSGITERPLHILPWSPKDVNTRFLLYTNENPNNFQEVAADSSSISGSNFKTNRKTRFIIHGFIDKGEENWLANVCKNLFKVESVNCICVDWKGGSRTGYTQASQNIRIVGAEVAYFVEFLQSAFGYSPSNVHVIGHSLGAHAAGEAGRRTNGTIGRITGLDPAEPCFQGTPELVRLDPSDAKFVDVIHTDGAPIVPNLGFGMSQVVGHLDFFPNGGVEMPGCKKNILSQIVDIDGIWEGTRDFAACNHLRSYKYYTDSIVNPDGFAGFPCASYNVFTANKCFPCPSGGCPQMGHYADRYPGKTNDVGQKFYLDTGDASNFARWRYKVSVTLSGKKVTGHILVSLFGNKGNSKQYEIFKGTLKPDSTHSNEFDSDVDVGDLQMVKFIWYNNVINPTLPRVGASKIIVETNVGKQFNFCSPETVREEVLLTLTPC

[8] = molecular target: T3, Gastric triacylglycerol lipase (Canis lupus familiaris); assay: Inhibition of recombinant dog gastric lipase preincubated for 30 mins at 25 degreeC
[9] = molecular target: T2, Pancreatic lipase-related protein 2 (Cavia porcellus); assay: Inhibition of recombinant guinea pig PL-RP2 expressed in Aspergillus oryzae at 20:1 molar excess compound concentration preincubated for 30 mins at 25 degreeC relative to control
[10] = molecular target: T4, Pancreatic triacylglycerol lipase (Homo sapiens); assay: Inhibition of human pancreatic lipase at 400:1 molar excess compound concentration preincubated for 30 mins at 25 degreeC relative to control; in short: as §1
[11] = molecular target: T4, Pancreatic triacylglycerol lipase (Homo sapiens); assay: Inhibition of human pancreatic lipase at 400:1 molar excess compound concentration preincubated for 120 mins at 25 degreeC
[12] = molecular target: T1, Pancreatic triacylglycerol lipase (Sus scrofa); assay: Inhibition of porcine pancreatic lipase at 400:1 molar excess compound concentration preincubated for 120 mins at 25 degreeC

## CCCCCCCCCCOc1nn(-c2cccc(Oc3ccccc3)c2)c(=O)o1
[1]
  inhibition: 32.5%
[2]
  inhibition: 56.4%
[3]
  inhibition: 37.7%
[4]
  XI50: > 400 molar excess
[5]
  XI50: 2.72 molar excess
[6]
  inhibition: 14.6%
[7]
  XI50: > 400 molar excess
[8]
  XI50: > 100 molar excess
[9]
  inhibition: 57.4%
[10]
  inhibition: 20.1%

## COc1nn(-c2ccc(Oc3ccccc3)cc2)c(=O)o1
[4]
  XI50: > 400 molar excess
[10]
  inhibition: 4%

## CC(C)COc1nn(-c2cccc(Oc3ccccc3)c2)c(=O)o1
[1]
  inhibition: 20.6%
[2]
  inhibition: 73.6%
[3]
  inhibition: 69.6%
[4]
  XI50: > 400 molar excess
[5]
  XI50: 0.52 molar excess
[6]
  inhibition: 35.2%
[7]
  XI50: > 400 molar excess
[8]
  XI50: 5.51 molar excess
[9]
  inhibition: 76%
[10]
  inhibition: 21.2%

## COCCOc1nn(-c2cccc(Oc3ccccc3)c2)c(=O)o1
[1]
  inhibition: 15.5%
[2]
  inhibition: 60.3%
[3]
  inhibition: 69.1%
[4]
  XI50: > 400 molar excess
[5]
  XI50: 1.7 molar excess
[6]
  inhibition: 18.1%
[7]
  XI50: > 400 molar excess
[8]
  XI50: 11.8 molar excess
[9]
  inhibition: 67.8%
[10]
  inhibition: 20%

## COc1nn(-c2cccc(Oc3ccccc3)c2)c(=O)o1
[11]
  inhibition: inactive
[12]
  inhibition: inactive
[10]
  inhibition: 49.1%

## CCCCCCOc1nn(-c2cccc(Oc3ccccc3)c2)c(=O)o1
[1]
  inhibition: 27.2%
[2]
  inhibition: 90.7%
[3]
  inhibition: 65.9%
[4]
  XI50: > 400 molar excess
[5]
  XI50: 1.09 molar excess
[6]
  inhibition: 43.5%
[7]
  XI50: > 400 molar excess
[8]
  XI50: 4.92 molar excess
[9]
  inhibition: 91.3%
[10]
  inhibition: 17.1%

## CCCCCCCCCCCCOc1nn(-c2cccc(Oc3ccccc3)c2)c(=O)o1
[1]
  inhibition: 27.9%
[2]
  inhibition: 53.1%
[3]
  inhibition: 68.2%
[4]
  XI50: > 400 molar excess
[5]
  XI50: 1.17 molar excess
[6]
  inhibition: 44.1%
[7]
  XI50: > 400 molar excess
[8]
  XI50: 4.57 molar excess
[9]
  inhibition: 54.4%
[10]
  inhibition: 29.1%

## CCCCOc1nn(-c2cccc(Oc3ccccc3)c2)c(=O)o1
[1]
  inhibition: 19.7%
[2]
  inhibition: 42.4%
[3]
  inhibition: 77.5%
[4]
  XI50: > 400 molar excess
[5]
  XI50: > 40 molar excess
[6]
  inhibition: 41.5%
[7]
  XI50: > 400 molar excess
[8]
  XI50: 5.33 molar excess
[9]
  inhibition: 43.8%
[10]
  inhibition: 19.1%

## CCOc1nn(-c2cccc(Oc3ccccc3)c2)c(=O)o1
[1]
  inhibition: 19%
[2]
  inhibition: 27.4%
[3]
  inhibition: 83%
[4]
  XI50: > 400 molar excess
[5]
  XI50: > 40 molar excess
[6]
  inhibition: 33.6%
[7]
  XI50: > 400 molar excess
[8]
  XI50: 6.08 molar excess
[9]
  inhibition: 27.7%
[10]
  inhibition: 18.8%

## CCCCC(CC)COc1nn(-c2cccc(Oc3ccccc3)c2)c(=O)o1 (stereo not drawn)
[1]
  inhibition: 18.9%
[2]
  inhibition: 47.9%
[3]
  inhibition: 27.6%
[4]
  XI50: > 400 molar excess
[5]
  XI50: 2.8 molar excess
[6]
  inhibition: 21.6%
[7]
  XI50: > 400 molar excess
[8]
  XI50: > 100 molar excess
[9]
  inhibition: 54.8%
[10]
  inhibition: 22.4%

## CCCCCCCCOc1nn(-c2cccc(Oc3ccccc3)c2)c(=O)o1
[1]
  inhibition: 19.9%
[2]
  inhibition: 62.3%
[3]
  inhibition: 70.5%
[4]
  XI50: > 400 molar excess
[5]
  XI50: 1.47 molar excess
[6]
  inhibition: 53.9%
[7]
  XI50: > 400 molar excess
[8]
  XI50: 3.99 molar excess
[9]
  inhibition: 63%
[10]
  inhibition: 25.7%

## COc1nn(-c2ccccc2)c(=O)o1
[1]
  inhibition: 90.6%
[7]
  XI50: > 400 molar excess
[10]
  inhibition: 25.6%
